ZTA DNA inh = ZTA (EBV) inhibition in EBNA-1 counter-screen; inhibition, % at 11 µM; 320,000 compounds, 0.15% hits; P03206; ZTA-DNA binding, fluorescence polarization; in the data active means inhibition above about 33%
Target sequence (P03206 whole entry, looked up): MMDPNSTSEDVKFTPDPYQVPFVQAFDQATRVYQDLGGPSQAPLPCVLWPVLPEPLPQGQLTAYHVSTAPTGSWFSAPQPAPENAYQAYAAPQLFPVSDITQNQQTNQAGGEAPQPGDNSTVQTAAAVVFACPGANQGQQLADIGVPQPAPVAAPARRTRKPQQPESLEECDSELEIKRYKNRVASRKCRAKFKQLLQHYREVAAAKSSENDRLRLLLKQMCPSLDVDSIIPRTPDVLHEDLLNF
PfM18AAP inh = PfM18AAP enzyme inhibition. recombinant PfM18AAP, H-Glu-NHMec fluorogenic cleavage. inhibition, % at 7.35 µM. 290,000 compounds, 1.2% hits. AID 1822;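 active means inhibition above the campaign mean inhibition over all tested compounds plus 3 SD, cut at about 28% in these data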;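 further: 0% = plate median of test compound wells and 100% = 2 mM ZnCl2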
EBNA-1 inh = blocks EBNA-1 binding to DNA; AID 1950; inhibition, % at 14.8 µM; EBNA-1 DNA binding, fluorescence polarization; 300,000 compounds, 0.34% hits; in the data active means inhibition above about 28%
core dimer inh = HCV core protein dimerization inhibition; TR-FRET GST/Flag-core106 dimerization, 1536-well; inhibition, % at 5 µM; 300,000 compounds, 0.33% hits; AID 1899;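 active means inhibition above the mean of all tested compounds plus 3 SD, set per screening campaign, cut at about 45% in these data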
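System – GST-tagged and Flag-tagged HCV core protein residues 1-106 · Repeats – one well for each compound · Technique – TR-FRET 671 and 617 nm emission · Doses – one concentration, 5 µM, in 0.5% DMSO · Times – 4 h, 22.5 °C incubation · Also added – Eu donor and XL665 acceptor anti-tag antibodies · Measure – percent inhibition of core106 dimerization signal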
NS3 helicase inh = blocks Hepatitis C virus NS3 helicase unwinding; NS3 helicase DNA unwinding, Cy5 molecular beacon fluorescence; AID 1800; 290,000 compounds, 0.56% hits; inhibition, % at 10.9 µM;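 active means inhibition above the mean of all tested compounds plus 3 SD, set per campaign, cut at about 35% in these data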;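 further: 0% = DMSO wells and 100% = thioflavine S control wells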
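Measured by: Cy5 fluorescence, 0 and 60 min reads / Assay system: NS3 helicase fragment of HCV / Control set: low DMSO, high thioflavine S at 110 µM / Times: 1 h reaction at 25 °C, ATP-initiated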
ALR inh = blocks human ALR sulfhydryl oxidase activity. purified ALR, DTT oxidation, H2O2 HRP-luminol luminescence. inhibition, % (concentration not given with the values). 290,000 compounds, 3.8% hits;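 active means mean replicate inhibition above about 79%, with every replicate also reaching it, limit read from the data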
* marks the source's active call; other numbers are inactive results; . = no result given. The list is not random: actives were taken first. Their share in the collection is about 5.2%.

SMILES	ZTA DNA inh	PfM18AAP inh	EBNA-1 inh	core dimer inh	NS3 helicase inh	ALR inh
C=CCn1c(-c2ccc(N)cc2)nc2ccccc21	1	0	1	3	-1	95*
Cc1oc(-c2ccccc2F)nc1CS(=O)CC(=O)NCc1ccc(Cl)cc1 (stereo not given)	10	5	1	6	-3	59
CCOc1ccc(N2C(=O)CC(N3CCc4ccccc43)C2=O)cc1 (stereo not given)	4	7	5	0	-2	10
Cc1oc(-c2ccc(Cl)cc2)nc1CS(=O)CC(=O)NCCN1CCCC1 (stereo not given)	-4	4	-5	-12	0	99*
O=c1oc2cc(O)c(Cl)cc2c2ccccc12	11	5	5	16	-2	49
COc1cc(/C=N/NC(=O)C2(O)c3ccccc3-c3ccccc32)ccc1O	-3	6	-3	-8	2	99*
N#Cc1ccccc1NC(=O)COC(=O)CCc1ccccc1	9	2	-14	-1	0	4
Cc1cccc(-n2c(N)cc(=O)nc2SCC(=O)Nc2ccccc2)c1	-11	-3	8	3	-3	98*
COCCCn1c(=S)[nH]c2sc3c(c2c1=O)CCCS3	-3	-7	0	-8	26	99*
COc1ccc(NC(=O)COC(=O)c2ccccc2SCC(=O)N2CCCC2)cc1	-10	.	8	0	.	-5
O=C1CC(N2CCc3ccccc32)C(=O)N1c1ccccc1 (stereo not given)	2	0	-2	1	11	99*
CCC(=O)N(C)CCc1cc2c(c(OC)c1/C=N/NC(=O)c1ccc(Br)cc1)OCO2	10	-3	1	-4	4	-27
O=S(=O)(NCCN1CCOCC1)c1cc(Cl)ccc1Cl	-9	-7	-4	-2	-6	1
Cc1nnc(SCC(=O)c2ccccc2F)n1Cc1ccccc1	11	-6	-1	5	-2	94*
COc1ccc(N2CCN(C(=O)c3c(Cl)cnn3C)CC2)cc1	-12	-1	3	-6	-4	99*
C=CCOC(=O)C1=C(C)NC(SCC(=O)Nc2nccs2)=C(C#N)C1c1ccc(Cl)cc1 (stereo not given)	-19	-10	10	33	12	15
Cc1ccc2nc(C)cc(N/N=C/c3cccnc3)c2c1	-1	1	-5	-4	-10	99*
CCOc1ccc(Cc2nnc(SCC(=O)c3ccc(OC)cc3)o2)cc1	-14	-1	-7	8	-11	-1
CCC(=O)n1nc(-c2cccnc2)nc1NCc1ccc(OC)cc1	-11	0	4	-4	2	13
CC(=O)Nc1ccc(SC[C@H](Cc2ccccc2)N2CC[C@@H](C(C)(C)C)CCC2=O)cc1	-20	.	.	.	.	99*
COc1cc(/C=C2\C(=O)ON=C2c2ccccc2)cc(Cl)c1O	-14	0	-5	2	-2	99*
O=C(NCCc1ccccc1)c1nc2c(nnn2Cc2ccccc2Cl)c(=O)[nH]1	19	5	12	21	7	63
CCCCC(=Nc1ccc(N)cc1)C1=C(O)C(C(=O)OC)C(C)(C)CC1=O (stereo not given)	-2	19	3	-30	18	9
COc1ccc([N+](=O)[O-])cc1NC(=O)CSCc1ccccc1	-2	-4	1	-4	-5	-9
O=C(CCc1nc(-c2ccccc2Cl)no1)Nc1cccnc1	7	-10	-8	0	-4	-6

Source: PubChem BioAssay
